Published values of several laboratories.
Lines come from different studies, so protocols differ.
CNR2: Cannabinoid receptor 2 (CNR2, Homo sapiens, UniProt P34972)
F10: Coagulation factor X (F10, Homo sapiens, UniProt P00742)
Ribonuclease H1: Ribonuclease H1 (Homo sapiens, UniProt O60930)

CCCCCc1ccccc1C/C=C\C/C=C\C/C=C\CCCC(=O)N[C@H](C)CO — EC50 (CNR2; β-arrestin recruitment; agonist): 436 nM
COc1ccc(CCCCC(=O)C(F)(F)C(F)(F)F)cc1 — IC50 (85/88 kDa calcium-independent phospholipase A2 (PLA2G6, Homo sapiens, UniProt O60733); enzyme activity; inhibitor): 170 nM
CC(C)(NC(=O)c1nn(CCCCCF)c2ccccc12)c1cccc(C(N)=O)c1 — Ki (CNR2; ligand displacement; radioligand; cell membranes): 130 nM
CCCCC/C=C\C/C=C\C/C=C\Cc1ccccc1CCCC(=O)N[C@H](C)CO — EC50 (CNR2; β-arrestin recruitment; agonist): 14.7 nM
CS(=O)(=O)N[C@@H](CCC(N)=O)C(=O)N[C@@H](Cc1ccccc1)C(=O)N[C@@H](CCCNC(=N)N)C(=O)c1nc2ccccc2s1 — Ki (F10; cell-free assay): 16 nM
CC[C@H](C)[C@@H](C(=O)N1CCC[C@H]1c1nccs1)N(C)C(=O)[C@H](CC(C)C)N(C)C(=O)[C@H](Cc1ccc(OC)cc1)N(C)C(=O)/C=C(\C)OC — IC50 (CNR2; ligand displacement; radioligand): 6100 nM
CCCCC/C=C\[C@H](C)/C=C\C/C=C\Cc1ccccc1CCCC(=O)N[C@H](C)CO — EC50 (CNR2; cAMP; agonist): 751 nM
COc1ccc(-c2cccc(Nc3cc(=O)n(O)c(=O)n3C)c2)cc1 — IC50 (Ribonuclease H1; enzyme activity; inhibitor): > 10000 nM
CC(C)(NC(=O)c1nn(Cc2ccc(C#N)cc2)c2ccccc12)c1cccc(C(N)=O)c1 — Ki (CNR2; ligand displacement; radioligand; cell membranes): 290 nM
O=c1c(-c2ccccc2)c(O)c2cc(-c3cccc(-c4ccccc4)c3)cnc2n1O — IC50 (Ribonuclease H1; enzyme activity; inhibitor): > 10000 nM
CCCCC/C=C\[C@H](C)/C=C\C/C=C\Cc1ccccc1CCCC(=O)OC(CO)CO — EC50 (CNR2; β-arrestin recruitment; agonist): 4180 nM
CC(C)(NC(=O)c1nn(CCCCC#N)c2ccccc12)c1cccc(C(N)=O)c1 — Ki (CNR2; ligand displacement; radioligand; cell membranes): 780 nM
Cc1ccc(NC(=O)c2c(Nc3ccccc3)[nH]c(=O)n(O)c2=O)cc1 — IC50 (Ribonuclease H1; enzyme activity; inhibitor): > 10000 nM
CCOC(=O)N[C@@H](CCCNC(=N)N)C(=O)N[C@@H](CCC(N)=O)C(=O)N[C@@H](Cc1ccccc1)C(=O)N[C@@H](CCCNC(=N)N)C(=O)c1nc2ccccc2s1 — Ki (F10; cell-free assay): 15 nM
O=[N+]([O-])c1ccc(O)c([N+](=O)[O-])c1 — Kd (Casein kinase I isoform alpha (CSNK1A1, Homo sapiens, UniProt P48729); binding; SPR): > 50000 nM
CC(C)(C#N)CCCn1nc(C(=O)NC(C)(C)c2cccc(C(N)=O)c2)c2ccccc21 — Ki (CNR2; ligand displacement; radioligand; cell membranes): 130 nM
